Assay results of several laboratories.
Lines come from different studies, so protocols differ.
CDK9: Cyclin-dependent kinase 9 (CDK9, Homo sapiens, UniProt P50750)

| Structure (SMILES) | target | assay | test system | setting | endpoint | result |
| --- | --- | --- | --- | --- | --- | --- |
| C=CC(=O)N1CCC[C@@H](n2nc(-c3ccc(Oc4ccccc4)cc3)c3c(N)ncnc32)C1 | CDK9 | enzyme activity, inhibitor |  | 1 µM | inhibition | 2% |
| CC(C)(C)c1cnc(CSc2cnc(NC(=O)C3CCN(C(=O)CCCCCCCN4Cc5cc6c(cc5C4)C(=O)N(C4CCC(=O)NC4=O)C6=O)CC3)s2)o1 (stereo not drawn) | CDK9 | protein level, degrader, western blot | TC-71 | 25 nM | inhibition | 94.4% |
| CN1CCN(C(=O)c2ccc(NC(=O)Nc3ccc(N(C)c4ccnc(Nc5ccc(CS(C)(=O)=O)cc5)n4)cc3)cc2)CC1 | CDK9 | binding |  | 1 µM | remaining binding | 69% |
| CCCCC(=O)Nc1ccc(-c2ccc3ncn(CCC)c(=O)c3c2)cn1 | CDK9 | binding, competition with immobilised ligand |  | 0.5 µM | remaining binding | 92% |
| COc1ccc2[nH]c3c4[nH]c5ccc(OC)cc5c4c4c(c3c2c1)C(=O)NC4=O | CDK9 | binding |  | 1 µM | remaining binding | 58% |
| CC(C)S(=O)(=O)c1ccc2nccc(Nc3ccc4sc(C5CCCC5)nc4c3)c2c1 | Cyclin-dependent kinase 9, with cyclin T1 (CDK9, Homo sapiens, UniProt P50750) | enzyme activity, inhibitor |  | 1 µM | activity vs control | 98% |
| CC(C)(C)c1cnc(CSc2cnc(NC(=O)C3CCN(C(=O)CCCCCCCCCCCN4Cc5cc6c(cc5C4)C(=O)N(C4CCC(=O)NC4=O)C6=O)CC3)s2)o1 (stereo not drawn) | CDK9 | protein level, degrader, western blot | TC-71 | 25 nM | inhibition | 78% |
| Cc1cc(S(=O)(=O)N[C@H]2CC[C@H](CN3CCN(c4ccc(C5CCC(=O)NC5=O)cc4F)CC3)CC2)ccc1Nc1ncc(C(F)(F)F)c(N2CCC[C@](C)(O)C2)n1 (stereo partly drawn) | CDK9 | binding, competition with immobilised ligand |  | 1 µM | remaining binding | 78% |
| CC(C)(C)c1cnc(CSc2cnc(NC(=O)C3CCN(C(=O)CCCCN4Cc5cc6c(cc5C4)C(=O)N(C4CCC(=O)NC4=O)C6=O)CC3)s2)o1 (stereo not drawn) | CDK9 | protein level, degrader, western blot | TC-71 | 25 nM | inhibition | 80.1% |
| C[C@]1(O)CCCN(c2nc(Nc3ccc(S(=O)(=O)N[C@H]4CC[C@H](CN5CCN(c6ccc(C7CCC(=O)NC7=O)cc6F)CC5)CC4)cc3Cl)ncc2C(F)(F)F)C1 (stereo partly drawn) | CDK9 | binding, competition with immobilised ligand |  | 1 µM | remaining binding | 100% |
| C=CC(=O)N1CCC([C@@H]2CCNc3c(C(N)=O)c(-c4ccc(Oc5ccccc5)cc4)nn32)CC1 | CDK9 | enzyme activity, inhibitor |  | 1 µM | inhibition | 0% |
| C1=C/COCc2cc(ccc2OCCN2CCCC2)Nc2nccc(n2)-c2cccc(c2)COC/1 | CDK9 | binding |  | 0.1 µM | remaining binding | 64% |
